ChEMBL document CHEMBL2016487, “Pyrazolopyrimidines as dual Akt/p70S6K inhibitors” (Bioorg Med Chem Lett, 2012)
pIC50: −log10 of the molar value.

Assays:
[1] = Half life in rat at 5 mg/kg, po; format: ADME, organism-based; parameters: dose 5 mg/kg, route oral; conditions: in vivo
[2] = Cmax in rat at 5 mg/kg, iv; format: ADME, organism-based; parameters: dose 5 mg/kg, route intravenous; conditions: in vivo
[3] = target: T1, Ribosomal protein S6 kinase beta-1 (Homo sapiens, UniProt P23443); assay: Inhibition of p70S6K-mediated ribosomal protein S6 phosphorylation in human A549 cells after 3 hrs by chemiluminescence assay; format: cell-based
How it was run: (§1)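 A549 or PC-3 cells seeded at 7.5 × 10³ cells/well in DMEM with heat-inactivated 10% FBS, 1% penicillin–streptomycin, 1% non-essential amino acids, grown 48 h at 37 °C, 5% CO₂. Treated 3 h with compound at 1.2–300 nM, triplicate, 0.2% DMSO final. Fixed in 4% formaldehyde, blocked, probed with anti-phospho-S6 (Ser240/244) and anti-total-S6 overnight at 4 °C, chemiluminescent read-out.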

[4] = Clearance in rat at 5 mg/kg; format: ADME, organism-based; parameters: dose 5 mg/kg; conditions: in vivo
[5] = Volume of distribution in rat at 5 mg/kg; format: ADME, organism-based; parameters: dose 5 mg/kg; conditions: in vivo
[6] = Oral bioavailability in rat at 5 mg/kg; format: ADME, organism-based; conditions: in vivo
[7] = Cmax in rat at 5 mg/kg, po; format: ADME, organism-based; parameters: dose 5 mg/kg, route oral; conditions: in vivo
Rattus norvegicus [8] = assay: Dose normalized AUC in rat at 5 mg/kg, po; format: ADME, organism-based; parameters: dose 5 mg/kg, route oral; conditions: in vivo
[9] = target: T1, Ribosomal protein S6 kinase beta-1; assay: Inhibition of p70S6K after 3 hrs by luciferase based chemiluminescence assay
[10] = target: T2, RAC-alpha serine/threonine-protein kinase (Homo sapiens, UniProt P31749); assay: Inhibition of AKT1-mediated GSK3beta phosphorylation in human PC3 cells after 3 hrs by chemiluminescence assay; format: cell-based, PC-3
How it was run: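 PC-3 cells seeded at 7.5 × 10³ cells/well, grown 24 h, then serum-starved 24 h. Compound treatment 3 h in triplicate (0.2% DMSO final), followed by 100 ng/ml IGF1 for 30 min. Fixed and processed as a cell ELISA using anti-phospho-GSK3β (S9) and anti-total-GSK3β antibodies, chemiluminescent read-out.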

[11] = Plasma concentration in mouse at 100 mg/kg after 1 hr; format: ADME, organism-based; parameters: dose 100 mg/kg
How it was run: (§2)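 Mouse plasma levels measured 1 and 4 h after a 100 mg/kg dose.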

[12] = target: T2, RAC-alpha serine/threonine-protein kinase; assay: Inhibition of AKT1 after 3 hrs by luciferase based chemiluminescence assay
[13] = Half life in rat at 5 mg/kg, iv; format: ADME, organism-based; parameters: dose 5 mg/kg, route intravenous; conditions: in vivo
[14] = target: T1, Ribosomal protein S6 kinase beta-1; assay: Inhibition of p70S6K-mediated ribosomal protein S6 phosphorylation in human PC3 cells after 3 hrs by chemiluminescence assay; format: cell-based, PC-3; how it was run: as §1
[15] = Plasma concentration in mouse at 100 mg/kg after 4 hrs; format: ADME, organism-based; parameters: dose 100 mg/kg; how it was run: as §2
Rattus norvegicus [16] = assay: Dose normalized AUC in rat at 5 mg/kg, iv; format: ADME, organism-based; parameters: dose 5 mg/kg, route intravenous; conditions: in vivo
[17] = Drug metabolism in mouse liver microsomes at 15 uM after 30 mins; format: ADME, Microsome; conditions: read-out: Drug metabolism
How it was run: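 Mouse liver microsomes at 0.5 mg/mL, incubated 30 min with compound at 15 µM; value reported as % conversion.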

[18] = Volume of distribution in rat at 2.5 mg/kg; format: ADME, organism-based; parameters: dose 2.5 mg/kg; conditions: in vivo
[19] = Cmax in rat at 2.5 mg/kg, iv; format: ADME, organism-based; parameters: dose 2.5 mg/kg, route intravenous; conditions: in vivo
[20] = Half life in rat at 2.5 mg/kg, po; format: ADME, organism-based; parameters: dose 2.5 mg/kg, route oral; conditions: in vivo
[21] = Oral bioavailability in rat at 2.5 mg/kg; format: ADME, organism-based; conditions: in vivo
[22] = Clearance in rat at 2.5 mg/kg; format: ADME, organism-based; parameters: dose 2.5 mg/kg; conditions: in vivo
[23] = Half life in rat at 2.5 mg/kg, iv; format: ADME, organism-based; parameters: dose 2.5 mg/kg, route intravenous; conditions: in vivo
Rattus norvegicus [24] = assay: Dose normalized AUC in rat at 2.5 mg/kg, iv; format: ADME, organism-based; parameters: dose 2.5 mg/kg, route intravenous; conditions: in vivo
Rattus norvegicus [25] = assay: Dose normalized AUC in rat at 2.5 mg/kg, po; format: ADME, organism-based; parameters: dose 2.5 mg/kg, route oral; conditions: in vivo
[26] = Cmax in rat at 2.5 mg/kg, po; format: ADME, organism-based; parameters: dose 2.5 mg/kg, route oral; conditions: in vivo
[27] = Plasma concentration in mouse at 30 mg/kg after 4 hrs; format: ADME, organism-based; parameters: dose 30 mg/kg

T2 sequence (P31749 whole entry): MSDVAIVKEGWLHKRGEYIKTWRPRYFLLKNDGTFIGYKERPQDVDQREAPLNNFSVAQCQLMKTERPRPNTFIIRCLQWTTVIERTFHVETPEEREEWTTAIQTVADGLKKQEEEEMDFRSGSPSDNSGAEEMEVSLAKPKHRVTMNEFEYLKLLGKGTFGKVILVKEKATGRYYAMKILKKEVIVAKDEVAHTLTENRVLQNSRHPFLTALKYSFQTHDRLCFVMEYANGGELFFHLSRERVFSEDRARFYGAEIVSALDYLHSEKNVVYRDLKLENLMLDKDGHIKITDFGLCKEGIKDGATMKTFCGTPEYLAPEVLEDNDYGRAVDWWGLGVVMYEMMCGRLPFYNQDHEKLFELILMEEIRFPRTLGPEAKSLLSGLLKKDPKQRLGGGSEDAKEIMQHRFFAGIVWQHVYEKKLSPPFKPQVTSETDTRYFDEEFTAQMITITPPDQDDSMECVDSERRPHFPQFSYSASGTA
T1 sequence (P23443 whole entry): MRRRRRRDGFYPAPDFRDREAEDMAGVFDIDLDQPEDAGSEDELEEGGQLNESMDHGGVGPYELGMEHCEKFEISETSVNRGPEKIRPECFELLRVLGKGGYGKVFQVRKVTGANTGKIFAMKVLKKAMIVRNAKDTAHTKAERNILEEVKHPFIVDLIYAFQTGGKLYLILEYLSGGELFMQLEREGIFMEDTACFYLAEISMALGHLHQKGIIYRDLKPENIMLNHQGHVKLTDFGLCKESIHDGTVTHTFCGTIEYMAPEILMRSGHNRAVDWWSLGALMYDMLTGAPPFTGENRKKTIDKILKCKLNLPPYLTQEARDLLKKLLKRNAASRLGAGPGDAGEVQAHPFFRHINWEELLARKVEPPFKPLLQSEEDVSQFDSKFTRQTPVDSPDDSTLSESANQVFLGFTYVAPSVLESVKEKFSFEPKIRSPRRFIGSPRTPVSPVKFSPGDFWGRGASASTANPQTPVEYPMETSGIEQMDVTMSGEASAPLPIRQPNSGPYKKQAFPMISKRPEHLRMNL

pIC50 [3]	pIC50 [9]	pIC50 [10]	concentration at 1 h [11]	pIC50 [12]	pIC50 [14]	concentration at 4 h [15]	Vd [18]	Cmax [19]	half-life [20]	bioavailability [21]	clearance [22]	half-life [23]	AUC/dose (Rattus norvegicus [24])	AUC/dose (Rattus norvegicus [25])	Cmax [26]	Structure (SMILES)	also measured
7.74	9.00	6.01	2000 nM	8.30	7.60	2000 nM	–	–	–	–	–	–	–	–	–	CCC(=O)c1cc(NCCN2CCCC2)c(C)c(N2CCN(c3ncnc4[nH]nc(Br)c34)CC2)c1	half-life [1]: 2.9 h; Cmax [2]: 1440 nM; clearance [4]: 49 mL/min/kg; Vd [5]: 10.5 L/kg; bioavailability [6]: 28%; Cmax [7]: 140 nM; AUC/dose (Rattus norvegicus [8]): 0.15 µM·kg·h/mg; half-life [13]: 3.1 h; AUC/dose (Rattus norvegicus [16]): 0.56 µM·kg·h/mg
6.71	8.70	5.04	–	7.25	–	–	–	–	–	–	–	–	–	–	–	CCOc1cc(NCCN2CCCC2)c(C)c(N2CCN(c3ncnc4[nH]nc(Br)c34)CC2)c1	–
7.37	8.70	5.37	–	–	6.85	–	–	–	–	–	–	–	–	–	–	Cc1c(NCCN(C)C)cc(Cl)cc1N1CCN(c2ncnc3[nH]nc(Br)c23)CC1	metabolised at 0.5 h, 15 µM [17]: 50%
7.77	8.70	6.14	1200 nM	8.10	7.18	1200 nM	9.7 L/kg	390 nM	1.4 h	11%	63.5 mL/min/kg	2.1 h	0.43 µM·kg·h/mg	0.05 µM·kg·h/mg	20 nM	Cc1c(NCCN2CCCC2)cc(COCC(F)(F)F)cc1N1CCN(c2ncnc3[nH]nc(Br)c23)CC1	–
7.85	9.00	5.11	–	7.89	6.72	–	–	–	–	–	–	–	–	–	–	Cc1c(NCCN2CCCC2)cc(C(=O)Nc2ccccc2)cc1N1CCN(c2ncnc3[nH]nc(Br)c23)CC1	–
7.89	9.00	6.18	300 nM	8.22	7.33	–	14.2 L/kg	370 nM	2.9 h	10%	73 mL/min/kg	2.4 h	0.45 µM·kg·h/mg	0.05 µM·kg·h/mg	10 nM	Cc1noc(-c2cc(NCCN3CCCC3)c(C)c(N3CCN(c4ncnc5[nH]nc(Br)c45)CC3)c2)n1	concentration at 4 h [27]: 100 nM
